Measured values taken from ChEMBL document CHEMBL2146476, “Discovery of selective glucocorticoid receptor modulator MK-5932” (Bioorg Med Chem, 2011).
Activity calls are given as the source filed them. The rule behind the calls is not given here.

Experiments:
[1] = target: T1, Glucocorticoid receptor (Homo sapiens) (UniProt P04150); test: Transrepression activity at glucocorticoid receptor in human LPS and TPA-stimulated U937 cells assessed as effect on glucocorticoid-induced TNFalpha repression by beta lactamase reporter gene assay relative to dexamethasone; type: cell-based; settings: U-937
T1 sequence (whole entry): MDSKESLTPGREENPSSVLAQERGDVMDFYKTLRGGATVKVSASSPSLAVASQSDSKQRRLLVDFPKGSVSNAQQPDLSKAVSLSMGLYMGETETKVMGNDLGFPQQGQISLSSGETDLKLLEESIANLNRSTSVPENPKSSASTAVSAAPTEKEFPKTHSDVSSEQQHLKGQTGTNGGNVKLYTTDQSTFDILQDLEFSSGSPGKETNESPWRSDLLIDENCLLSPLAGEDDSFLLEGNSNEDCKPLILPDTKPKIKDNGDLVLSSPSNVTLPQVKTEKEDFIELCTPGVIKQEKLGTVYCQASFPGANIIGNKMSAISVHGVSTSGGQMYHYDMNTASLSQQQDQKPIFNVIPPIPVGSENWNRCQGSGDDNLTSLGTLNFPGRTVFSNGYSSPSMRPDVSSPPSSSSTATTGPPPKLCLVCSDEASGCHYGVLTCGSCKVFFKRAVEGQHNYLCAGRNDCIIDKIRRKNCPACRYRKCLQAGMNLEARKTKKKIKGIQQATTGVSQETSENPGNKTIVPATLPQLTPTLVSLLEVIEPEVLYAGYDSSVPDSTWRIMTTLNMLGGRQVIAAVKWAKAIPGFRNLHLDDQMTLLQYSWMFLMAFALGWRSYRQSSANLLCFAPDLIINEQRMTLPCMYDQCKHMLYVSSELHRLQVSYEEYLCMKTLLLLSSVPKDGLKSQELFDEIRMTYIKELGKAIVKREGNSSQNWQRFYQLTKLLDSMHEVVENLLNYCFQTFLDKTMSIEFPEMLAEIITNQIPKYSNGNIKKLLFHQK
Outline: (§1)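 U937 cells stably carrying a β-lactamase reporter driven by the human TNF-α promoter (-1083 to +182), in 5% charcoal-stripped FBS. Stimulated with 1 µg/mL LPS plus 50 ng/mL TPA, compound exposure 16 h. β-Lactamase read out. Activity expressed as percent of the span between DMSO and 100 nM dexamethasone controls. Mean of at least three runs.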

[2] = target: T1, Glucocorticoid receptor (Homo sapiens); test: Transactivation activity at GR-mediated modulation of MMTV promoter activity in human A549 cells transfected with luciferase gene linked to MMTV promoter after 16 hrs by luciferase reporter gene assay; type: cell-based
Outline: (§2)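 HeLa or A549 cells transiently transfected with a luciferase reporter under the MMTV promoter (two GREs), in 10% charcoal-stripped FBS. Compound exposure 16 h, then luciferase measured. Activity expressed as percent of the span between DMSO and dexamethasone controls. Mean of at least three runs.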

[3] = target: T1, Glucocorticoid receptor (Homo sapiens); test: Transactivation activity at GR-mediated modulation of MMTV promoter activity in human A549 cells transfected with luciferase gene linked to MMTV promoter after 16 hrs by luciferase reporter gene assay relative to dexamethasone; type: cell-based; outline: as §2
[4] = target: T1, Glucocorticoid receptor (Homo sapiens); test: Transactivation activity at GR-mediated modulation of MMTV promoter activity in human HeLa cells transfected with luciferase gene linked to MMTV promoter after 16 hrs by luciferase reporter gene assay; type: cell-based; outline: as §2
[5] = target: T1, Glucocorticoid receptor (Homo sapiens); test: Transactivation activity at GR-mediated modulation of MMTV promoter activity in human HeLa cells transfected with luciferase gene linked to MMTV promoter after 16 hrs by luciferase reporter gene assay relative to dexamethasone; type: cell-based; outline: as §2
Rattus norvegicus [6] = test: Antiinflammatory activity in oxazolone-induced Sprague-Dawley rat chronic dermatitis model at 0.3 to 60 mg/kg, po qd administered after 7 days of oxazolone sensitization measured after 4 to 5 hrs last post treatment on day 14; type: functional, organism-based
Outline: (§3)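 Intact 6-month-old female Sprague-Dawley rats sensitized with oxazolone on ventral abdomen on Day 0. One randomly selected ear challenged with oxazolone on Days 7 and 9, other ear given vehicle. Daily oral dosing for 7 d from Day 7, with 6-methylprednisolone or DEX as positive controls. Blood taken ~4-5 h after last dose for plasma insulin. Inflammation read as inter-ear thickness difference.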

Liver microsomes [7] = test: Drug metabolism in rat liver microsomes assessed as metabolite M1 level up to 50 mins by LC-MS analysis; type: ADME, Microsome
Liver microsomes [8] = test: Drug metabolism in rat liver microsomes assessed as metabolite M2 level up to 50 mins by LC-MS analysis; type: ADME, Microsome
Liver microsomes [9] = test: Drug metabolism in human liver microsomes assessed as metabolite M1 level up to 50 mins by LC-MS analysis; type: ADME, Microsome
Liver microsomes [10] = test: Drug metabolism in human liver microsomes assessed as metabolite M2 level up to 50 mins by LC-MS analysis; type: ADME, Microsome
Liver microsomes [11] = test: Drug metabolism in human liver microsomes assessed as metabolite M3 level up to 50 mins by LC-MS analysis; type: ADME, Microsome
Rattus norvegicus [12] = test: Toxicity in oxazolone-induced Sprague-Dawley rat chronic dermatitis model assessed as increase in plasma insulin level at 0.3 to 60 mg/kg, po qd administered after 7 days of oxazolone sensitization measured after 4 to 5 hrs last post treatment on day 14; type: organism-based; set-up: route oral; settings: in vivo; outline: as §3
Liver microsomes [13] = test: Drug metabolism in rat liver microsomes assessed as metabolite M3 level up to 50 mins by LC-MS analysis; type: ADME, Microsome
Glucocorticoid receptor = target: T2, Glucocorticoid receptor (Homo sapiens, UniProt P04150); test: Displacement of [3H]-dexamethasone from human full length GR expressed in insect Sf21 cells
T2 sequence (P04150 whole entry): T1 sequence (whole entry)
Outline: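 Human full-length GR expressed in insect cells, incubated with compound and 3H-dexamethasone overnight at 4 °C. Bound radioactivity quantified after filtration capture. Nonspecific binding defined with excess unlabelled dexamethasone. Mean of at least two runs.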

[14] = target: T1, Glucocorticoid receptor (Homo sapiens); test: Transrepression activity at glucocorticoid receptor in human LPS and TPA-stimulated U937 cells assessed as effect on glucocorticoid-induced TNFalpha repression by beta lactamase reporter gene assay; type: cell-based; settings: U-937; outline: as §1

C[C@]12Cc3cnn(-c4ccc(F)cc4)c3C=C1CC[C@@]2(O)CCc1ccc(F)cc1C(N)=O
Emax [1]: 73%
IP [2]: 186 nM
Emax [3]: 35%
IP [4]: 153 nM
Emax [5]: 23%
Activity (Rattus norvegicus [6]): Active
Drug metabolism (Liver microsomes [7]): Active
Drug metabolism (Liver microsomes [8]): Active
Drug metabolism (Liver microsomes [9]): Active
Drug metabolism (Liver microsomes [10]): Active
Drug metabolism (Liver microsomes [11]): Active
Activity (Rattus norvegicus [12]): Non-toxic
Drug metabolism (Liver microsomes [13]): Not Active
Ki (Glucocorticoid receptor): 3 nM
IP [14]: 131 nM
